# Measured values as given in ChEMBL document CHEMBL5058577, “EUbOPEN Chemogenomics Library 2 (Multiplex)” (2022).
# Test system: Fibroblast
# Experiment: Multiplex assay against human fibroblast
# Type: toxicity, cell-based
# In short: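 Cells were classed with CellPathfinder machine-learning gating, first as Hoechst high-intensity objects or normal cells, then (normal cells) as healthy, pyknosed or fragmented nuclei, and finally (pyknosed cells) as mitotic or apoptotic. Staining of live cells at seeding used Hoechst33342, BioTracker Green Microtubule Cytoskeleton Dye, MitoTracker Red and Annexin V Alexa Fluor 680, with imaging on a CQ1 microscope at 37°C and 5% CO2 after compound addition. Tubulin, mitochondrial-mass and membrane-permeability phenotypes are per cents of healthy-nucleus cells.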
# [1] = 12 h, 1 µM, compound concentration 1 uM, replicate 1
# [2] = 12 h, 1 µM, compound concentration 1 uM, replicate 2
# [3] = 12 h, 10 µM, compound concentration 10 uM, replicate 1
# [4] = 12 h, 10 µM, compound concentration 10 uM, replicate 2
# [5] = 24 h, 1 µM, compound concentration 1 uM, replicate 1
# [6] = 24 h, 1 µM, compound concentration 1 uM, replicate 2
# [7] = 24 h, 10 µM, compound concentration 10 uM, replicate 1
# [8] = 24 h, 10 µM, compound concentration 10 uM, replicate 2
# [9] = 48 h, 1 µM, compound concentration 1 uM, replicate 1
# [10] = 48 h, 1 µM, compound concentration 1 uM, replicate 2
# [11] = 48 h, 10 µM, compound concentration 10 uM, replicate 1
# [12] = 48 h, 10 µM, compound concentration 10 uM, replicate 2
smiles,measurement,setting,value
CSc1ccccc1N1CCN(CCCCCC(=O)NC2CCCc3ccccc32)CC1.Cl (stereo not drawn),Population Apoptotic (%),[1],37%
same,Population Fragmented Nuclei (%),[1],26%
same,Population Healthy Nuclei (%),[1],49%
same,Population Hoechst High Intensity Objects (%),[1],6%
same,Population Membrane Permeable-Phenotype (%),[1],1%
same,Population Mitochondria Different-Phenotype (%),[1],15%
same,Population Mitotic Cells (%),[1],62%
same,Population Normal (%),[1],93%
same,Population Pyknosed Nuclei (%),[1],24%
same,Population Tubulin-Different-Phenotype (%),[1],65%
same,Total Cell Count,[1],126
same,Population Apoptotic (%),[2],50%
same,Population Fragmented Nuclei (%),[2],32%
same,Population Healthy Nuclei (%),[2],41%
same,Population Hoechst High Intensity Objects (%),[2],2%
same,Population Membrane Permeable-Phenotype (%),[2],9%
same,Population Mitochondria Different-Phenotype (%),[2],7%
same,Population Mitotic Cells (%),[2],50%
same,Population Normal (%),[2],97%
same,Population Pyknosed Nuclei (%),[2],25%
same,Population Tubulin-Different-Phenotype (%),[2],74%
same,Total Cell Count,[2],135
same,Population Apoptotic (%),[3],58%
same,Population Fragmented Nuclei (%),[3],25%
same,Population Healthy Nuclei (%),[3],57%
same,Population Hoechst High Intensity Objects (%),[3],5%
same,Population Membrane Permeable-Phenotype (%),[3],0%
same,Population Mitochondria Different-Phenotype (%),[3],78%
same,Population Mitotic Cells (%),[3],41%
same,Population Normal (%),[3],94%
same,Population Pyknosed Nuclei (%),[3],17%
same,Population Tubulin-Different-Phenotype (%),[3],95%
same,Total Cell Count,[3],220
same,Population Apoptotic (%),[4],66%
same,Population Fragmented Nuclei (%),[4],34%
same,Population Healthy Nuclei (%),[4],50%
same,Population Mitochondria Different-Phenotype (%),[4],36%
same,Population Mitotic Cells (%),[4],33%
same,Population Pyknosed Nuclei (%),[4],14%
same,Population Tubulin-Different-Phenotype (%),[4],92%
same,Total Cell Count,[4],242
same,Population Apoptotic (%),[5],52%
same,Population Fragmented Nuclei (%),[5],29%
same,Population Healthy Nuclei (%),[5],52%
same,Population Hoechst High Intensity Objects (%),[5],6%
same,Population Membrane Permeable-Phenotype (%),[5],0%
same,Population Mitochondria Different-Phenotype (%),[5],21%
same,Population Mitotic Cells (%),[5],47%
same,Population Normal (%),[5],93%
same,Population Pyknosed Nuclei (%),[5],18%
same,Population Tubulin-Different-Phenotype (%),[5],40%
same,Total Cell Count,[5],133
same,Population Apoptotic (%),[6],37%
same,Population Fragmented Nuclei (%),[6],33%
same,Population Healthy Nuclei (%),[6],43%
same,Population Hoechst High Intensity Objects (%),[6],3%
same,Population Membrane Permeable-Phenotype (%),[6],3%
same,Population Mitochondria Different-Phenotype (%),[6],11%
same,Population Mitotic Cells (%),[6],62%
same,Population Normal (%),[6],96%
same,Population Pyknosed Nuclei (%),[6],23%
same,Population Tubulin-Different-Phenotype (%),[6],64%
same,Total Cell Count,[6],130
same,Population Apoptotic (%),[7],90%
same,Population Fragmented Nuclei (%),[7],22%
same,Population Healthy Nuclei (%),[7],66%
same,Population Hoechst High Intensity Objects (%),[7],7%
same,Population Membrane Permeable-Phenotype (%),[7],0%
same,Population Mitochondria Different-Phenotype (%),[7],81%
same,Population Mitotic Cells (%),[7],9%
same,Population Normal (%),[7],92%
same,Population Pyknosed Nuclei (%),[7],11%
same,Population Tubulin-Different-Phenotype (%),[7],98%
same,Total Cell Count,[7],211
same,Population Apoptotic (%),[8],66%
same,Population Fragmented Nuclei (%),[8],33%
same,Population Healthy Nuclei (%),[8],56%
same,Population Hoechst High Intensity Objects (%),[8],3%
same,Population Mitochondria Different-Phenotype (%),[8],51%
same,Population Mitotic Cells (%),[8],33%
same,Population Normal (%),[8],96%
same,Population Pyknosed Nuclei (%),[8],9%
same,Population Tubulin-Different-Phenotype (%),[8],90%
same,Total Cell Count,[8],258
same,Population Apoptotic (%),[9],61%
same,Population Fragmented Nuclei (%),[9],26%
same,Population Healthy Nuclei (%),[9],56%
same,Population Hoechst High Intensity Objects (%),[9],6%
same,Population Membrane Permeable-Phenotype (%),[9],2%
same,Population Mitochondria Different-Phenotype (%),[9],17%
same,Population Mitotic Cells (%),[9],38%
same,Population Normal (%),[9],93%
same,Population Pyknosed Nuclei (%),[9],17%
same,Population Tubulin-Different-Phenotype (%),[9],69%
same,Total Cell Count,[9],132
same,Population Apoptotic (%),[10],44%
same,Population Fragmented Nuclei (%),[10],33%
same,Population Healthy Nuclei (%),[10],45%
same,Population Hoechst High Intensity Objects (%),[10],1%
same,Population Membrane Permeable-Phenotype (%),[10],0%
same,Population Mitochondria Different-Phenotype (%),[10],12%
same,Population Mitotic Cells (%),[10],56%
same,Population Normal (%),[10],98%
same,Population Pyknosed Nuclei (%),[10],20%
same,Population Tubulin-Different-Phenotype (%),[10],64%
same,Total Cell Count,[10],124
same,Population Apoptotic (%),[11],91%
same,Population Fragmented Nuclei (%),[11],25%
same,Population Healthy Nuclei (%),[11],61%
same,Population Hoechst High Intensity Objects (%),[11],8%
same,Population Membrane Permeable-Phenotype (%),[11],0%
same,Population Mitochondria Different-Phenotype (%),[11],82%
same,Population Mitotic Cells (%),[11],8%
same,Population Normal (%),[11],91%
same,Population Pyknosed Nuclei (%),[11],12%
same,Population Tubulin-Different-Phenotype (%),[11],97%
same,Total Cell Count,[11],195
same,Population Apoptotic (%),[12],68%
same,Population Fragmented Nuclei (%),[12],38%
same,Population Healthy Nuclei (%),[12],53%
same,Population Hoechst High Intensity Objects (%),[12],4%
same,Population Membrane Permeable-Phenotype (%),[12],2%
same,Population Mitochondria Different-Phenotype (%),[12],33%
same,Population Mitotic Cells (%),[12],31%
same,Population Normal (%),[12],95%
same,Population Pyknosed Nuclei (%),[12],8%
same,Population Tubulin-Different-Phenotype (%),[12],83%
same,Total Cell Count,[12],281
